Experimental data published in ChEMBL document CHEMBL2202985, “Novel series of 3-amino-N-(4-aryl-1,1-dioxothian-4-yl)butanamides as potent and selective dipeptidyl peptidase IV inhibitors” (Bioorg Med Chem Lett, 2012).
The source made the active and inactive calls. The calls are words filed in the database; no cut-off is given here.

How the values were obtained:
Mus musculus [1] = species: Mus musculus; assay: Metabolic stability in mouse; assay type: ADME, organism-based; conditions: in vivo
Homo sapiens = species: Homo sapiens; assay: Metabolic stability in human; assay type: ADME, organism-based; conditions: in vivo
Mus musculus [2] = assay: Inhibition of DPP4 in mouse plasma at 30 to 100 mg/kg, po; assay type: functional, organism-based
Mus musculus [3] = assay: Inhibition of DPP4 in po dosed mouse plasma; assay type: functional, organism-based
Mus musculus [4] = assay: Antidiabetic activity in po dosed ICR mouse assessed as blood glucose excursion after 20 to 120 mins by oral glucose tolerance test; assay type: functional, organism-based
Method in brief: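 ICR mice dosed orally with distilled water vehicle or compound at 1, 3 or 10 mg/kg (10 mL/kg). Tail-nick blood glucose read by glucometer 30 min after dosing, then oral glucose challenge 2 g/kg (10 mL/kg). Blood glucose measured from tail bleeds at 20, 40, 60 and 120 min after glucose.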

Stability (Mus musculus [1]) | Stability (Homo sapiens) | Structure (SMILES) | inhibition (Mus musculus [2]) | inhibition (Mus musculus [3]) | Activity (Mus musculus [4])
Stable | Stable | N[C@@H](CC(=O)NC1(c2cccc(-n3ccnc3)c2)CCS(=O)(=O)CC1)Cc1cc(F)c(F)cc1F | inactive | – | –
Stable | Stable | N[C@@H](CC(=O)NC1(c2nc(-c3ccccc3)cs2)CCS(=O)(=O)CC1)Cc1cc(F)c(F)cc1F | – | Dose-dependent effect | Dose-dependent effect
Stable | Stable | N[C@@H](CC(=O)NC1(c2cccc(-c3cncs3)c2)CCS(=O)(=O)CC1)Cc1cc(F)c(F)cc1F | inactive | – | –
